The list is not random: actives were taken first. Their share in the collection is about 1.9%.
Rin1 Abl inh = inhibitors of human Rin1-Abl protein interaction | P00519+Q13671 | TR-FRET Rin1/Abl binding, biochemical | inhibition, % at 7.35 µM | 360,000 tested, 0.4% active | AID 588664; in the data active means inhibition above about 5%, passing the limit was not always enough
Target sequence (P00519 whole entry, looked up): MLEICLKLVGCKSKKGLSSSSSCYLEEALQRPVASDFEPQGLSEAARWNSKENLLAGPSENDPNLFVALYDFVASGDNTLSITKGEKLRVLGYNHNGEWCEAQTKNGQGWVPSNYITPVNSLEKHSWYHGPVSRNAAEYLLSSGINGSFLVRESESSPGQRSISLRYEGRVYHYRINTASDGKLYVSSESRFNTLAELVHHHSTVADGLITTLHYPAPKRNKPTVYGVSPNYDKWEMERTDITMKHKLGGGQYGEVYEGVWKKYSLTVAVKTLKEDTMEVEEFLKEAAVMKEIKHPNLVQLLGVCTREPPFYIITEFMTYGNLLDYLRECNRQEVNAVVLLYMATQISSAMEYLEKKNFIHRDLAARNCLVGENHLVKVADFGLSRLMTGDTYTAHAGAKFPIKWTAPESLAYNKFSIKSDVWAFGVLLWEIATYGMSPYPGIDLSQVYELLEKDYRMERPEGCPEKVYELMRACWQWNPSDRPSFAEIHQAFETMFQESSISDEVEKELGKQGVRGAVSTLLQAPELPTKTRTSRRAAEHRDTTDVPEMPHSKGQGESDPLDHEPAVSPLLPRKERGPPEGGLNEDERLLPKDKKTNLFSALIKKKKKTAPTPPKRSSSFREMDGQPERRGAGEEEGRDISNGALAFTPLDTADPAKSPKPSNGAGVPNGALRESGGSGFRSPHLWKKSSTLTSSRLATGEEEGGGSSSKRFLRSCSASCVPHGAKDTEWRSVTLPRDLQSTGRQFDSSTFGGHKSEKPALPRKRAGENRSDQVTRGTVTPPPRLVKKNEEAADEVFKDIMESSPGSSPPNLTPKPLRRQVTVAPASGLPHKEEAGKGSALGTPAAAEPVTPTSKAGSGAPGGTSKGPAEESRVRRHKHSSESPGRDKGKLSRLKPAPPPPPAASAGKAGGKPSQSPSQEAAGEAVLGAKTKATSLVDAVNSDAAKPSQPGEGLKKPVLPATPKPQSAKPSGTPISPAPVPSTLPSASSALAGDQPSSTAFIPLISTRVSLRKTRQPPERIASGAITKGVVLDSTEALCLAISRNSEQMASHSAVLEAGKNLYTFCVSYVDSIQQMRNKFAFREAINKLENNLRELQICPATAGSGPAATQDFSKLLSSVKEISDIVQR
Target sequence (Q13671 whole entry, looked up): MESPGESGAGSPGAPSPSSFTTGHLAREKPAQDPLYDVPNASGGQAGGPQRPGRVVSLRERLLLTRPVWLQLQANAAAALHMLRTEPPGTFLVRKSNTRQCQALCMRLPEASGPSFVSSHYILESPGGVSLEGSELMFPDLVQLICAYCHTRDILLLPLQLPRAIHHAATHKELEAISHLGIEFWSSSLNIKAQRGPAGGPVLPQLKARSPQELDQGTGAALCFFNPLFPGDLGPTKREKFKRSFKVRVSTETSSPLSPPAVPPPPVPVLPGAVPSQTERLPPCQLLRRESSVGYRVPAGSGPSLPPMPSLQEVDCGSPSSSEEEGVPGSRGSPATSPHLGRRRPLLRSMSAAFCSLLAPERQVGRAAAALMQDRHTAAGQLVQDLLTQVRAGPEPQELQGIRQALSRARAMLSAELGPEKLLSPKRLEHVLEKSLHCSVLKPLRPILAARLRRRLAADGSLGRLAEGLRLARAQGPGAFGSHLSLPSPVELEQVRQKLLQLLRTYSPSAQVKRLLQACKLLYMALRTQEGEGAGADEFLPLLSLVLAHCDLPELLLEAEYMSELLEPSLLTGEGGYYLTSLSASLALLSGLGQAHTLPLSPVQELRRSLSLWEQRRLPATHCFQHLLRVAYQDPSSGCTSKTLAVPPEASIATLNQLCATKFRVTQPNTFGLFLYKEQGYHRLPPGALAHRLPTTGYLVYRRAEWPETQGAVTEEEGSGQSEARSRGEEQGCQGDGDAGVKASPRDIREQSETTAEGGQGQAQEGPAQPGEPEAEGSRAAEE
UHRF1 binding = blocks human UHRF1 binding to methylated DNA. Q96T88. UHRF1 binding to methylated oligo, TR-FRET. inhibition, % at 4.4 µM. 370,000 tested, 0.75% active. AID 687016; in the data active means inhibition above about 21%;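 further: UHRF1 SRA domain binding a hemimethylated CpG hairpin DNA probe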
LEDGF integ inh = blocks HIV-1 LEDGF/p75-dependent DNA integration. TR-FRET IN-LEDGF/p75 DNA integration, Eu/Cy5. inhibition, % at 3.7 µM. 370,000 tested, 0.64% active. AID 743269;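 active means inhibition above the screen-wide mean plus 3 SD, cut at about 13% in these data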;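 further: signal is the Cy5 over europium emission ratio at 671 and 618 nm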
TDP2 inh = blocks human TDP2 phosphodiesterase activity; recombinant TDP2, T5PNP hydrolysis, p-nitrophenol absorbance 415 nm; AID 720702; inhibition, % at 12.8 µM; O95551; 370,000 tested, 0.34% active;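 active means inhibition above the mean of all tested compounds plus 3 SD, set per campaign, cut at about 25% in these data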
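Test system: Human TDP2 enzyme | Reagent: 5 mM T5PNP | Compound dosing: 12.8 µM single point, 1% DMSO | Incubation: Enzyme reaction with compound for 2 h at 37 °C | Technique: p-Nitrophenol epi absorbance | Read-out: % inhibition relative to enzyme-containing and enzyme-free wells | Benchmarks: High control without enzyme, low control DMSO plus TDP2 | Replicates: Singlicate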
MBD2 DNA inh = inhibitors of human MBD2 binding to methylated oligonucleotide; Q9UBB5; TR-FRET; inhibition, % at 4.4 µM; 370,000 tested, 0.31% active; AID 686964; in the data active means inhibition above about 13%
UHRF1 ctr MBD2 = inhibits human UHRF1 binding to methylated oligonucleotide, MBD2 counter-screen; shares compounds with MBD2 DNA inh; TR-FRET; inhibition, % at 4.4 µM; 1,000 tested, 25% active; AID 720530; in the data active means inhibition above about 21%;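 further: UHRF1 SRA domain binding a labeled hemimethylated CpG hairpin DNA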
MBD2 DBD conf = MBD2-DBD methyl-DNA binding inhibition, TR-FRET confirmation | shares compounds with MBD2 DNA inh | inhibition, % at 4.4 µM | 1,000 tested, 26% active | TR-FRET MBD2-DBD binding to methylated oligonucleotide
IN multimer act = HIV-1 integrase multimerization activation, counter-screen; AID 1053131; 2,000 tested, 17% active; TR-FRET HIV-1 integrase multimerization, biochemical; shares compounds with LEDGF integ inh; activation, % at 7.7 µM; in the data active means activation above about 8.9%
TRFRET interf = TR-FRET optical interference, LEDGF/p75 integration counter-screen; shares compounds with LEDGF integ inh; TR-FRET optical interference counterscreen, HIV-1 IN multimerization; inhibition, % at 7.7 µM; 2,000 tested, under 10 active; AID 1053135;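 active means inhibition above the mean over all tested compounds plus 3 SD, which no compound reached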
LEDGF integ conf = LEDGF/p75-dependent HIV-1 integration inhibition, confirmation; shares compounds with LEDGF integ inh; TR-FRET LEDGF/p75-dependent HIV-1 integration, biochemical; inhibition, % at 3.7 µM; 2,000 tested, 36% active
Of the large screens only hits and unclear results are named; the others gave an inactive call (follow-up assays come after a bar, where shown). Unless noted, no stated cut-off is given here; in the data, active means inhibition above about 14%; inactive means the rest.

C=CCSC1=N/C(=C\C=C\c2ccco2)C(=O)S1	UHRF1 binding 75, LEDGF integ inh 62, MBD2 DNA inh 43 | UHRF1 ctr MBD2 40 | MBD2 DBD conf 17 | IN multimer act inactive | TRFRET interf inactive | LEDGF integ conf 75
Cc1ccc(-c2cc(-c3nnc4sc(Cc5cccs5)nn34)[nH]n2)cc1	none (no result: Rin1 Abl inh)
O=C1NC(=S)NC1=Cc1ccco1	UHRF1 binding 60.6, LEDGF integ inh 55.6, MBD2 DNA inh 21.1 | UHRF1 ctr MBD2 inactive | MBD2 DBD conf inactive | IN multimer act inactive | TRFRET interf inactive | LEDGF integ conf 41.3
N#Cc1c(SCC(=O)Nc2nncs2)sc2c(O)cc(=O)[nH]c12	UHRF1 binding 48.2, LEDGF integ inh 20.1, MBD2 DNA inh 17.6 | UHRF1 ctr MBD2 42.5 | MBD2 DBD conf 22.7 | IN multimer act 29.0 | TRFRET interf inactive | LEDGF integ conf 25.9
Cc1cc(C)n2c(Nc3ccc4c(c3)OCCO4)c(-c3ccc(C)o3)nc2n1	UHRF1 binding 26.1, LEDGF integ inh 23.8, MBD2 DNA inh 16.2 | UHRF1 ctr MBD2 inactive | MBD2 DBD conf inactive | IN multimer act inactive | TRFRET interf inactive | LEDGF integ conf inactive
CCCN(C(=O)CCc1cn(CCC)c2ccccc12)c1ccc(Oc2cccnc2)cc1	none (no result: Rin1 Abl inh)
CCN(CC)C(=O)CC[C@H]1CC[C@]2(CCCN(Cc3ccccc3)C2)O1	none (no result: Rin1 Abl inh)
CC1CCC2(CCC(=O)N2C[C@@H](O)c2ccccc2)CC1 (some centres not stated)	none (no result: Rin1 Abl inh)
Cc1c(N2C(=O)CSC2c2ccccc2)c(=O)n(-c2ccccc2)n1C (configuration not stated)	none
O=S(=O)(c1ccc(Br)s1)N1CCC(c2nc3ccccc3o2)CC1	none (no result: Rin1 Abl inh)
CC(C)(CS(=O)(=O)[O-])NC(=O)CC[N+](C)(C)CCO	UHRF1 binding 91.6, LEDGF integ inh 39.4, MBD2 DNA inh 53.5 | UHRF1 ctr MBD2 95.1 | MBD2 DBD conf 84.6 | IN multimer act 122.2 | TRFRET interf inactive | LEDGF integ conf 37.8
Cc1cc(C(=O)Nc2cccnc2)on1	none
O=c1cc(Br)c(O)c(Br)cc1Br	UHRF1 binding 39, LEDGF integ inh 46, MBD2 DNA inh 14 | UHRF1 ctr MBD2 inactive | MBD2 DBD conf inactive | IN multimer act inactive | TRFRET interf inactive | LEDGF integ conf 21
FC(F)(F)C1=Nc2cccc3cccc(c23)N1	UHRF1 binding 54.1, LEDGF integ inh 78.7, MBD2 DNA inh 33.8 | UHRF1 ctr MBD2 inactive | MBD2 DBD conf inactive | IN multimer act 57.1 | TRFRET interf inactive | LEDGF integ conf 57.0
O=C(CSc1nnc(-c2ccccn2)n1-c1ccccc1)Nc1ccc(OCc2ccccc2)cc1	none (no result: Rin1 Abl inh)
CC(C)[C@H](N)C(=O)N[C@@H](Cc1ccccc1)C(=O)N1CCC2CCN(S(=O)(=O)c3ccccc3)CC21 (some centres not stated)	none (no result: Rin1 Abl inh)
CC(C)C1Nc2ccc(C(=O)O)cc2C2C=CCC21 (configuration not stated)	UHRF1 binding 30, LEDGF integ inh 17, MBD2 DNA inh 14 | UHRF1 ctr MBD2 inactive | MBD2 DBD conf inactive | IN multimer act inactive | TRFRET interf inactive | LEDGF integ conf 24
O=C(COC(=O)c1ccc(O)cc1O)NC1CCS(=O)(=O)C1 (configuration not stated)	none

Source: PubChem BioAssay (The Scripps Research Institute Molecular Screening Center)
